Shown are actives, neighbours in structure and some others; about 1.6% of the full set was active somewhere.
RAD54 branch = blocks human RAD54 Holliday junction branch migration. 0.14% of 360,000 active. AID 602329. FAM/BHQ fluorescence. inhibition, % at 10.4 µM. Q92698;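 active = mean normalized replicate activity at least 40 and at least half of replicates scoring 40 or more; inconclusive = only one of the two criteria met; inactive = mean below 40 and under half of replicates reaching 40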;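 note: 0% = median of neutral control wells and 100% = median of positive control wells; inhibitors cause a drop in the FAM fluorescence signal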
SR-BI HDL uptake = mouse SR-BI HDL lipid transfer inhibition; Q61009; ldlA[mSR-BI] CHO cells, DiI-HDL uptake fluorescence, 3 h; inhibition, % at 12.5 µM; 0.96% of 320,000 active;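 active = mean replicate inhibition of at least 70% and a set share of replicates each scoring 70 or more; inconclusive = meets just one of the two criteria; inactive = fails both criteria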;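 note: 0% = median of neutral control wells and 100% = median of positive control wells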
PvdQ acylase = blocks Pseudomonas aeruginosa PvdQ acylase activity; purified PvdQ acylase, fluorescence plate reader; inhibition, % at 10 µM; 0.063% of 340,000 active; in the data active = inhibition above about 30%, passing the limit was not always enough; inconclusive = no clear call, values can overlap the other calls;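 note: 0% = vehicle neutral wells and 100% = reference inhibitor wells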
dFosB act = mouse delta FosB homodimer activation. purified delta FosB, TAMRA-CDK5 oligo fluorescence polarization; percent of positive-control signal above neutral wells. P13346. activation, % at 25 µM. 0.99% of 340,000 active;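 active = mean activation above about 17%, with every replicate also reaching it, limit read from the data, passing the limit was not always enough; inconclusive = only one of the two conditions met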
Target sequence (P13346 whole entry, looked up): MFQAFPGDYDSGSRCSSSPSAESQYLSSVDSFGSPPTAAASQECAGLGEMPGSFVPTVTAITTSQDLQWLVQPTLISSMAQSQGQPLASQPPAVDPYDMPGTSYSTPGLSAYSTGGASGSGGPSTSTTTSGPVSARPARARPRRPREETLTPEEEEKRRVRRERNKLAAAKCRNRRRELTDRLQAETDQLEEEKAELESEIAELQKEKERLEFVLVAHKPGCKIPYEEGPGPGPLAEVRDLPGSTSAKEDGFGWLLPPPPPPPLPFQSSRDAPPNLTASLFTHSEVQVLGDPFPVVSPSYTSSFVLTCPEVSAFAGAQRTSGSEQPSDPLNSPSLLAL
S100A4 MyoIIA = inhibitors of human S100A4 binding to myosin IIA peptide. P26447. S100A4/TAMRA-MyoIIA peptide fluorescence polarization. inhibition, % at 10.7 µM. 0.14% of 360,000 active;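 active = mean inhibition of at least 70% across replicates, with every replicate also reaching that level; inconclusive = mean inhibition reaches 70% but some replicates fall short; inactive = mean inhibition below 70%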
Target sequence (P26447 whole entry, looked up): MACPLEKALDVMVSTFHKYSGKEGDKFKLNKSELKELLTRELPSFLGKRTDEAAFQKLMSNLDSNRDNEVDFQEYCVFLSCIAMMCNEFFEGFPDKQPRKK
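Material: S100A4 monomer protein / Buffer or medium: 50 mM HEPES pH 7.2, 10 mM CaCl2, 100 mM KCl / Times: 5 min incubation before reading / Benchmarks: neutral control DMSO, positive control TFP / Reagent: labelled myosin peptide probe, 5 nM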
SR-BI DiI-HDL act = activators of SR-BI mediated HDL lipid uptake; CHO ldlA[mSR-BI] cells, DiI-HDL uptake fluorescence, 3 h; 100 = double the neutral-control signal; activation, % at 12.5 µM; 0.096% of 320,000 active; AID 504775;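 active = mean replicate activation of at least 60% and every replicate at or above 60%; inconclusive = mean or all-replicate condition met, but not both; inactive = mean below 60% and not all replicates reaching 60%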;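 note: 0% = median plate neutral-control signal and 100% = twice that signal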
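material = CHO ldlA[mSR-BI] cells | medium = Ham's F12 with 0.5% BSA, HEPES 25 mM, pH 7.4 | reagent = fluorescent DiI-HDL, 10 µg/mL final | compound dosing = single-point compound dose | incubation = 3 h, 37 °C | measured by = bottom-read fluorescence, 550/595 nm | measure = HDL uptake via cellular fluorescence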
* marks the source's active call; other numbers are inactive results; ? = inconclusive; / = no result given; + = active, no number.

SMILES | RAD54 branch | SR-BI HDL uptake | PvdQ acylase | dFosB act | S100A4 MyoIIA | SR-BI DiI-HDL act
Cc1csc(=O)n1CC(=O)OCc1nnc(-c2ccc(Cl)cc2)o1 | 10 | -4 | -8 | -12 | + | 4
C[C@H]1CN([C@@H](C)CO)C(=O)Cc2cc(NC(=O)Nc3ccc(F)cc3)ccc2O[C@@H]1CN(C)CC1CCCCC1 | 6 | / | / | / | -13 | /
COc1ccc(CNc2ncnc3cc(Cl)ccc23)cc1OC | / | -13 | -4 | -2 | -5 | 13
COc1cccc(Cn2cnc3c(NS(=O)(=O)c4ccc(Cl)cc4Cl)c(C)c(C)cc32)c1 | 6 | 32 | -6 | 2 | / | -32
O=C(COC(=O)c1ccc(F)cc1)NCc1ccc(F)cc1 | 3 | -34 | -15 | -8 | 1 | 34
CCOc1ccc(-n2nnc3c(=O)n(CC(=O)N4CCCc5ccccc54)cnc32)cc1 | -4 | 43 | -20 | -26 | 6 | -43
NC(=O)[C@H]1CC2(CC(c3cccc(NC(=O)COc4ccc(Cl)cc4)c3)=NO2)CN1C(=O)c1ccccc1C(=O)c1ccccc1 (stereo partly specified) | 5 | 77* | -12 | -5 | -7 | -77
O=C(c1ccc(Cl)cc1)N1N=CCC1(O)c1ccc(Cl)cc1 (stereo unspecified) | -2 | 88* | -8 | -5 | 1 | -88
Cc1cccc(C(=O)Nc2cccc(C(=O)N/N=C/c3ccc4c(c3)OCO4)c2)c1 | 0 | 55 | 5 | ? | 8 | -55
CO[C@H]1CN(C)C(=O)c2ccc(NS(C)(=O)=O)cc2OC[C@H](C)N(C(=O)C2CCOCC2)C[C@@H]1C | 1 | / | / | / | 1 | /
COc1ccc(NS(=O)(=O)c2cc([N+](=O)[O-])ccc2N/N=C/c2c(C)[nH]c3ccccc23)cc1 | 5 | 11 | -15 | -3 | -7 | -11
O=C(N/N=C/c1sc2ccccc2c1O)c1cccc2ccccc12 | / | 106* | 11 | 4 | / | -106
COc1ccc(OCCOc2ccccc2[N+](=O)[O-])cc1 | / | -35 | -7 | -3 | 1 | 35
CCc1ccc(NC(=O)CCc2c(C)nn(-c3ccc(N4CCCCC4)nn3)c2C)cc1 | 1 | 81* | 7 | 3 | 6 | -81
CCCNS(=O)(=O)c1ccc(OC)c(Cl)c1Cl | 2 | 1 | 39* | -10 | / | -1
CCOC(=O)c1c(NC(=O)c2cccc(N3C(=O)CCC3=O)c2)sc(C)c1C | 11 | 27 | 6 | -4 | / | -27
C[C@@H]1CN([C@H](C)CO)C(=O)c2cc(NS(C)(=O)=O)ccc2O[C@H]1CN(C)Cc1ccc(Oc2ccccc2)cc1 | -3 | / | / | / | 0 | /
Oc1ccccc1Nc1nc(-c2ccccc2O)nc2ccccc12 | -2 | 93* | 1 | -1 | -3 | -93
COc1cc(OC)c(OC)cc1/C=C1\CCC/C(=C\c2cc(OC)c(OC)cc2OC)C1=O | 0 | 44 | 0 | -12 | -15 | -44
COc1ccc2nc(C)cc(N/N=C/c3cccc(OC)c3O)c2c1 | 108* | -11 | -4 | -119 | -5 | 11
CCCCCCCCn1c(=O)c(C(=O)OCC)c(O)c2ccccc21 | / | -11 | -19 | -2 | / | 11
CN(C)CC/C=C1/c2ccccc2COc2ccc(CC(=O)O)cc21 | -3 | -10 | 9 | 3 | 166* | 10
CN1CCN(C(c2ccc(F)cc2)c2ccc3cccnc3c2O)CC1 (stereo unspecified) | -8 | -10 | -14 | 3 | / | 10
Cc1ccccc1NC(=O)C1CCN(S(=O)(=O)c2ccc3c(c2)NC(=O)C(C)S3)CC1 (stereo unspecified) | 0 | -11 | -15 | -6 | 111* | 11
CCC(C)NC(=O)c1cc2c(=O)n(CC)c3ccccc3c2s1 (stereo unspecified) | 11 | 74* | -16 | -33 | -2 | -74
SMILES | RAD54 branch | SR-BI HDL uptake | PvdQ acylase | dFosB act | S100A4 MyoIIA | SR-BI DiI-HDL act
CO[C@H]1CN(C)C(=O)c2ccc(NS(=O)(=O)CC(F)(F)F)cc2OC[C@@H](C)N(C(=O)c2ccc3c(c2)OCO3)C[C@@H]1C | 8 | / | / | / | -24 | /
C[C@H]1CCCCO[C@H](CN(C)C(=O)Nc2ccc(C(F)(F)F)cc2)[C@@H](C)CN([C@@H](C)CO)C(=O)c2cc(NS(=O)(=O)c3ccccc3)ccc2O1 | -4 | / | / | / | 86* | /
C[C@@H]1CN([C@@H](C)CO)C(=O)CCCn2nncc2CO[C@H]1CN(C)S(=O)(=O)c1ccc2ccccc2c1 | -1 | / | / | / | 5 | /
CCOc1cc(C(c2c(C)[nH][nH]c2=O)c2c(C)[nH][nH]c2=O)ccc1OCc1ccc([N+](=O)[O-])cc1 | -6 | 8 | -31 | -9 | / | -8
C[C@@H]1CCCCO[C@@H](CN(C)C(=O)Cc2ccccc2)[C@H](C)CN([C@@H](C)CO)C(=O)c2cc(NS(=O)(=O)c3ccc(Cl)cc3)ccc2O1 | -4 | / | / | / | -3 | /
COc1ccc(NC(=O)C(Sc2nnc3ccccn23)c2ccccc2)cc1Cl (stereo unspecified) | / | -82 | 5 | -3 | 4 | 82*
O=C(N[C@H]1CC[C@H](CCNC(=O)C2CCC2)O[C@H]1CO)c1ccncc1 | -7 | / | / | / | 6 | /
O=C(NC(=S)Nc1ccc2oc(=O)ccc2c1)c1cccc(F)c1 | -5 | 19 | -2 | 1 | 14 | -19
Cc1cc(N/N=C/c2c(O)ccc3ccccc23)nc(-c2ccccc2O)n1 | 2 | 91* | 10 | -3 | 3 | -91
O=C1/C(=C\c2ccc(O)c(O)c2)SC(=S)N1Cc1ccccc1 | -20 | 83* | -3 | -11 | -5 | -83
Cc1ccc(C(=O)Nc2ccc(N3CCCC3)cc2)c(C)c1 | / | 84* | -10 | 49* | -7 | -84
CCCC#Cc1ccc(CC[C@H]2O[C@H]3CC[C@@H](CO)O[C@H]3C[C@H]2NS(=O)(=O)c2ccccc2)cc1 | / | / | / | / | 3 | /
CN1CCCCN2[C@@H](CO)[C@@H](c3ccc(C#CC4(O)CCCC4)cc3)[C@@H]2C1 | -6 | / | / | / | 92* | /
COCC#Cc1ccc2c(c1)O[C@@H](CN(C)C(=O)c1ccccc1)[C@H](C)CN([C@@H](C)CO)S2(=O)=O | -2 | / | / | / | 5 | /

Screens as filed in PubChem BioAssay.
